Source: ChEMBL document CHEMBL4145645, “Bioactive Phenolic Components from the Twigs of Atalantia buxifolia” (J Nat Prod, 2018)

Experiments:
A549 = assay: Cytotoxicity against human A549 cells by MTT assay; assay type: functional, cell-based
MDA-MB-231 = assay: Cytotoxicity against human MDA-MB-231 cells by MTT assay; assay type: functional, cell-based
HepG2 = assay: Cytotoxicity against human HepG2 cells by MTT assay; assay type: functional, cell-based
Neutrophil [1] = assay: Antiinflammatory activity in human neutrophils assessed as inhibition of fMLP/CB-induced superoxide anion generation preincubated for 5 mins followed by cytochalasin B/fMLP addition for 3 mins by superoxide dismutase inhibitable reduction of ferricytochrome c based assay; assay type: functional, cell-based
In short: (§1)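 Human neutrophils stimulated with fMLF. For the superoxide read-out, cells were equilibrated in ferricytochrome c at 0.6 mg/mL. Other steps for superoxide generation and elastase release followed an earlier published protocol. Values are means ± SEM, n = 3 or 4.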

Neutrophil [2] = assay: Antiinflammatory activity in human neutrophils assessed as inhibition of fMLP/CB-induced elastase release preincubated for 5 mins followed by fMLP/CB stimulation and measured for 10 mins using MeO-Suc-Ala-Ala-Pro-Val-p-nitroanilide as substrate; assay type: functional, cell-based; in short: as §1
[3] = Selectivity index, ratio of CC50 for human HuH7 cells to EC50 for DENV2 infected in human HuH7 cells; assay type: toxicity, cell-based; conditions: read-out: Ratio CC50/EC50
dengue virus type 2 = assay: Antiviral activity against DENV2 infected in human HuH7 cells; assay type: functional, organism-based; conditions: Huh-7
[4] = Homo sapiens, MDA-MB-231, read-out: IC50

IC50 (Neutrophil [1]) [µM] | IC50 (Neutrophil [2]) [µM] | EC50 (dengue virus type 2) [µM] | SMILES | IC50 (A549) | IC50 (MDA-MB-231; [4]) [µg/mL] | IC50 (HepG2) | IC50 (MDA-MB-231; mda-mb-231) | selectivity ratio [3]
– | – | – | C=C(C)C(CC/C(C)=C/COc1ccc2ccc(=O)oc2c1)OO (configuration not stated) | > 20 µg/mL | > 20 | > 20 µg/mL | – | –
– | – | – | CO/N=C/C(=O)c1ccc(O/C=C/[C@H](C)C(=O)OC)cc1 | > 20 µg/mL | > 20 | > 20 µg/mL | – | –
– | – | – | CC1(C)CC[C@]2(C)CC[C@H]3[C@]4(C)CC[C@H]5C(C)(C)C(=O)CC[C@]5(C)[C@H]4CC[C@@]3(C)[C@@H]2C1 | > 20 µg/mL | > 20 | > 20 µg/mL | – | –
– | – | – | COC1=CC(=O)c2cc(C)ccc2C1=O | > 20 µg/mL | > 20 | > 20 µg/mL | – | –
2.6 | > 10 | – | CC(C)=CCOc1c2ccoc2cc2oc(=O)ccc12 [ISOIMPERATORIN] | > 20 µg/mL | > 20 | > 20 µg/mL | – | –
– | – | – | C=CC(C)(C)c1cc2ccc(O)cc2oc1=O | > 20 µg/mL | > 20 | > 20 µg/mL | – | –
– | – | – | CC(C)=CCc1c2c(c3c(c1O)c(=O)c1ccccc1n3C)C=CC(C)(C)O2 | > 20 µg/mL | > 20 | > 20 µg/mL | – | –
– | – | – | COc1c2ccoc2cc2oc(=O)ccc12 [BERGAPTEN] | > 20 µg/mL | > 20 | > 20 µg/mL | – | –
– | – | – | COc1cccc2c(=O)c3c(O)cc4c(c3n(C)c12)C=CC(C)(C)O4 | > 20 µg/mL | > 20 | > 20 µg/mL | – | –
– | – | – | CO/N=C/C(=O)c1ccc(OC/C=C(\C)C(=O)OC)cc1 | > 20 µg/mL | > 20 | > 20 µg/mL | – | –
– | – | – | COC(=O)/C(C)=C/COc1ccc(C(=O)OC)cc1 | > 20 µg/mL | > 20 | > 20 µg/mL | – | –
– | – | – | CC(C)=CCc1c(O)c(CC=C(C)C)c2c(c1O)c(=O)c1cccc(O)c1n2C | > 20 µg/mL | > 20 | > 20 µg/mL | – | –
4.8 | > 10 | – | CO/N=C/C(=O)c1ccc(O)cc1 | > 20 µg/mL | > 20 | > 20 µg/mL | – | –
– | – | – | C/C(=C\COc1ccc2ccc(=O)oc2c1)C/C=C/C(C)(C)OO | > 20 µg/mL | > 20 | > 20 µg/mL | – | –
– | – | – | COC(=O)c1ccc(O)cc1 [METHYLPARABEN] | > 20 µg/mL | > 20 | > 20 µg/mL | – | –
– | – | – | COc1cccc2c1C(=O)c1c(O)c3c(c(O)c1C2=O)C[C@@](O)(C(=O)CO)C[C@@H]3O[C@H]1C[C@H](N)[C@H](O)[C@H](C)O1 [DOXORUBICIN] | 0.6 µM | – | – | – | –
– | – | – | CC1(C)C=Cc2c(cc(O)c3c(=O)cc(-c4ccc(O)cc4)oc23)O1 [ATALANTOFLAVONE] | > 20 µg/mL | > 20 | > 20 µg/mL | – | –
– | – | – | CC(C)=CCc1c2c(c3[nH]c4c(O)cccc4c(=O)c3c1O)C=CC(C)(C)O2 [ATALAPHYLLININE] | 7.8 µM | – | 6.5 µM | Not Active | –
– | – | – | C/C(=C\COc1ccc2ccc(=O)oc2c1)C/C=C/C(C)(C)O | > 20 µg/mL | > 20 | > 20 µg/mL | – | –
> 10 | 3.7 | 5.3 | CC(C)=CCc1c2c(c3c(c1O)c(=O)c1cccc(O)c1n3C)C=CC(C)(C)O2 | > 20 µg/mL | > 20 | > 20 µg/mL | – | 6.3
– | – | – | COc1cc(O)c2c(=O)c3cccc(O)c3n(C)c2c1CC=C(C)C [GLYCOCITRINE I] | > 20 µg/mL | > 20 | > 20 µg/mL | – | –
2.1 | 5.1 | – | O=c1cc(N2CCOCC2)oc2c(-c3ccccc3)cccc12 [LY-294002] | – | – | – | – | –
– | – | – | CC(C)=CCOc1ccc(C(=O)/C=N/O)cc1 | > 20 µg/mL | > 20 | > 20 µg/mL | – | –
– | – | – | CC1(C)C=Cc2c(cc(O)c3c(=O)c4cccc(O)c4[nH]c23)O1 [ATOLAPHYLLIDINE] | 7.8 µM | – | 7.3 µM | Not Active | –
– | – | – | C=C(C)C(O)CC/C(C)=C/COc1ccc2ccc(=O)oc2c1 (configuration not stated) | > 20 µg/mL | > 20 | > 20 µg/mL | – | –
– | – | – | CC(C)=CCc1c2c(c3[nH]c4ccccc4c(=O)c3c1O)C=CC(C)(C)O2 [SEVERIFOLINE] | > 20 µg/mL | > 20 | > 20 µg/mL | – | –
– | – | – | COC(=O)/C=C/c1ccc(O)c(OC)c1 | > 20 µg/mL | > 20 | > 20 µg/mL | – | –
4.7 | > 10 | – | CC1(C)C=Cc2c(ccc3ccc(=O)oc23)O1 [SESALIN] | > 20 µg/mL | > 20 | > 20 µg/mL | – | –
– | – | – | COC(=O)c1cccc(O)c1OC [METHYL 3-HYDROXY-2-METHOXYBENZOATE] | > 20 µg/mL | > 20 | > 20 µg/mL | – | –
– | – | – | COc1cc2c(c3[nH]c4ccccc4c(=O)c13)C=CC(C)(C)O2 | > 20 µg/mL | > 20 | > 20 µg/mL | – | –

SMILES | IC50 (Neutrophil [1]) [µM] | IC50 (Neutrophil [2]) [µM] | EC50 (dengue virus type 2) [µM] | IC50 (A549) | IC50 (MDA-MB-231; [4]) [µg/mL] | IC50 (HepG2) | IC50 (MDA-MB-231; mda-mb-231) | selectivity ratio [3]
CC(C)=CCOc1c2occc2cc2ccc(=O)oc12 [PENTOSALEN] | 0.2 | > 10 | – | > 20 µg/mL | > 20 | > 20 µg/mL | – | –
